The source made the active and inactive calls. No cut-off for these calls is given here.
Columns and labels:
[1] = Cytotoxicity against human 30P cells at 50 uM after 72 hrs by celltiter-glo luminescent assay; format: functional
How it was run: (§1)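 Patient-derived CSC spheroids were dissociated, plated at 2000–3000 viable cells, and held 24 h at 37 °C in 5% CO2. They were then treated 72 h with eight 1:3 serial dilutions (0.023–50 μM), with 0.1% DMSO as control, in triplicate. Viability was read by CellTiter-Glo luminescence relative to DMSO, and CC50 was obtained by 4-parameter logistic fit (mean of three experiments).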

[2] = system: U-937; test: Induction of apoptosis in human U937 cells at 50 uM after 45 hrs by flow cytometry; format: functional, cell-based
How it was run: (§2)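 Apoptosis was taken as the pre-G1 peak after propidium iodide staining in hypotonic citrate/Triton buffer (30 min, dark) and flow cytometry. Triplicate experiments.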

[3] = system: MOLT-4; test: Antiproliferative activity against human MOLT4 cells at 25 uM after 24 to 72 hrs by MTT assay; format: functional, cell-based
How it was run: (§3)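 Cells exposed to compound for 24, 48 and 72 h; growth inhibition read by MTT and expressed as percentage antiproliferative activity.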

[4] = Cytotoxicity against human CRO cells at 50 uM after 72 hrs by celltiter-glo luminescent assay; format: functional; how it was run: as §1
[5] = Cytotoxicity against human CRC 1.1 cells at 50 uM after 72 hrs by celltiter-glo luminescent assay; format: functional; how it was run: as §1
[6] = Cytotoxicity against human 30PT cells at 50 uM after 72 hrs by celltiter-glo luminescent assay; format: functional; how it was run: as §1
[7] = system: MOLT-4; test: Antiproliferative activity against human MOLT4 cells at 100 uM by MTT assay; format: functional, cell-based; conditions: TDE = time-dependent effect; how it was run: as §3
[8] = system: MOLT-4; test: Antiproliferative activity against human MOLT4 cells at 100 uM after 24 to 72 hrs by MTT assay; format: functional, cell-based; how it was run: as §3
[9] = system: U-937; test: Induction of apoptosis in human U937 cells at 5 uM after 45 hrs by flow cytometry; format: functional, cell-based; how it was run: as §2
[10] = system: U-937; test: Cell cycle arrest in human U937 cells assessed as accumulation at G1 phase at 25 uM after 40 hrs by flow cytometry; format: functional, cell-based
[11] = target: T1, NAD-dependent protein deacetylase sirtuin-1 (Homo sapiens) (UniProt Q96EB6); test: (§4) Inhibition of human N-terminal GST-tagged SIRT1 expressed in Escherichia coli using Arg-His- Lys-Lys(Ac) as substrate after 1 hr by Fluor de Lys fluorescence based assay
T1 sequence (whole entry): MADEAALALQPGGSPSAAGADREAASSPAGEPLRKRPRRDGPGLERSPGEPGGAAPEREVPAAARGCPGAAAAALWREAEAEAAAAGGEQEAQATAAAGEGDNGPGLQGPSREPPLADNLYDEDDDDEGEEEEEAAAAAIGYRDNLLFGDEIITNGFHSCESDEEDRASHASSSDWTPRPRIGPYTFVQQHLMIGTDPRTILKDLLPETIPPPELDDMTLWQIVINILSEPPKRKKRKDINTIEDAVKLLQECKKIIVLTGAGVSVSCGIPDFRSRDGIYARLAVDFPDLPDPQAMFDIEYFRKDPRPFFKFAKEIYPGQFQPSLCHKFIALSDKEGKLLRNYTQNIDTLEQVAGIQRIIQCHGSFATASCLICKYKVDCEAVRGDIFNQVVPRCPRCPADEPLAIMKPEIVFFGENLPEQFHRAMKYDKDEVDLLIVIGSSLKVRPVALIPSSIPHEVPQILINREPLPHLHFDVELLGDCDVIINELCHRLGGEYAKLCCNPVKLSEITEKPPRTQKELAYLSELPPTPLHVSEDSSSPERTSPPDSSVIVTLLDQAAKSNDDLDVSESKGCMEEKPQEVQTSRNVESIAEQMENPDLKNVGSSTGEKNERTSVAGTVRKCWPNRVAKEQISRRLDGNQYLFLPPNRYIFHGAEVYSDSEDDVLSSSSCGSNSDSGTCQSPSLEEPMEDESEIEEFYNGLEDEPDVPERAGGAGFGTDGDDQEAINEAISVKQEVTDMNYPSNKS
How it was run: (§5)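 Recombinant full-length human sirtuin expressed in E. coli was incubated 1 h at 37 °C with p53-derived AMC-conjugated acetyl-peptide (SIRT1: Arg-His-Lys-Lys(Ac); SIRT2: Gln-Pro-Lys-Lys(Ac); […]) and NAD+ ([…]). The reaction was stopped and developed with developer containing 2 mM nicotinamide, and fluorescence read at ex 360/em 460 nm. Compound fluorescence was subtracted using an enzyme-free counter assay. Triplicate.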

[12] = Cytotoxicity against human 30P cells after 72 hrs by celltiter-glo luminescent assay; format: functional; how it was run: as §1
[13] = Cytotoxicity against human CRC 1.1 cells after 72 hrs by celltiter-glo luminescent assay; format: functional; how it was run: as §1
[14] = system: U-937; test: Induction of apoptosis in human U937 cells after 45 hrs by flow cytometry; format: functional; set-up: concentration or dose not given beside the values; conditions: in the assay text read “after 40 hrs” for “after 45 hrs”; how it was run: as §2
[15] = target: T2, NAD-dependent protein deacetylase sirtuin-1 (Homo sapiens, UniProt Q96EB6); test: as §4; how it was run: as §5
T2 sequence (Q96EB6 whole entry): T1 sequence (whole entry)

[16] = system: U-937; test: Cell cycle arrest in human U937 cells assessed as accumulation at S phase at 25 uM after 40 hrs by flow cytometry; format: functional, cell-based

For `CC(C[S+]([O-])c1ccccc1/N=C/c1c(O)ccc2ccccc12)c1ccccc1` (stereo not given), the inhibition at 50 µM [1] was 42%, the Activity [2] was “Active” and the Activity [3] was “Active”. It also gave an inhibition at 50 µM [4] of 33%, an inhibition at 50 µM [5] of 46% and an inhibition at 50 µM [6] of 39%. The Activity [7] was “tde”, the Activity [8] was “Active” and the Activity [9] was “inactive”.

In the case of `CC(CS(=O)(=O)c1ccc(/N=C/c2c(O)ccc3ccccc23)cc1)c1ccccc1` (stereo not given), the Activity [2] is reported as “Active”, the Activity [10] is reported as “Active” and the inhibition [11] is reported as “Active”. For the same compound, the CC50 [12] was 30.2 µM, the Activity [8] was “Active” and the Activity [9] was “inactive”. It also gave a CC50 [13] of 34 µM.

In the case of `CC(CSc1ccccc1/N=C/c1c(O)ccc2ccccc12)c1ccccc1` (stereo not given), the Activity [2] is reported as “Active”, the Activity [3] is reported as “Active” and the Activity [9] is reported as “inactive”.

In the case of `CC(C[S+]([O-])c1ccc(/N=C/c2c(O)ccc3ccccc23)cc1)c1ccccc1` (stereo not given), the Activity [2] is reported as “Active”, the Activity [7] is reported as “tde” and the Activity [8] is reported as “Active”. The Activity [9] was “inactive”.

In the case of `CC(CSc1ccc(/N=C/c2c(O)ccc3ccccc23)cc1)c1ccccc1` (stereo not given), the Activity [2] is reported as “Active”, the Activity [8] is reported as “Active” and the Activity [14] is reported as 90%. For the same compound, the Activity [9] was “inactive”.

For `CC(C(=O)Nc1ccc(/N=C/c2c(O)ccc3ccccc23)cc1)c1ccccc1` (stereo not given), the Activity [2] was “Active”, the Activity [10] was “Active” and the IC50 [15] was 40.9 µM. The Activity [7] was “tde”, the Activity [8] was “Active” and the Activity [14] was 70%. For the same compound, the Activity [9] was “inactive”.

With `CC(C[S+]([O-])c1cccc(/N=C/c2c(O)ccc3ccccc23)c1)c1ccccc1` (stereo not given) the Activity [2] was “Active”, the Activity [3] was “Active” and the IC50 [15] was 40.3 µM. The CC50 [12] was 35 µM, the Activity [8] was “Active” and the Activity [9] was “inactive”. It also gave a CC50 [13] of 23.4 µM.

With `CC(NC(=O)c1ccc(/N=C/c2c(O)ccc3ccccc23)cc1)c1ccccc1` (stereo not given) the Activity [2] was “Active”, the Activity [3] was “Active” and the Activity [10] was “Active”. For the same compound, the inhibition [11] was “Active”, the Activity [7] was “tde” and the Activity [8] was “Active”. For the same compound, the Activity [14] was 47% and the Activity [9] was “inactive”.

For `CC(C(=O)Nc1ccccc1/N=C/c1c(O)ccc2ccccc12)c1ccccc1` (stereo not given), the Activity [2] was “Active”, the Activity [16] was “Active” and the Activity [9] was “inactive”.

With `CC(NS(=O)(=O)c1cccc(/N=C/c2c(O)ccc3ccccc23)c1)c1ccccc1` (stereo not given) the Activity [2] was “Active”, the Activity [16] was “Active” and the Activity [9] was “inactive”.
